Source: PubChem BioAssay
A selection: hits, their analogues and other compounds. The true share with any hit is near 8.2%.
M1 ag – agonists of M1 muscarinic receptor. B-score at 10 µM. actives 3% (n = 64,000). CHO-M1 cells, Fluo-4 calcium fluorescence, agonist mode; hits give high values. AID 626;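 active = fluorescence rise, raw or as B-score row- and column-corrected plate score, outside the 99.7% band of its plate's samples, either direction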
SF-1 act – activators of human nuclear receptor SF-1. activation, % at 10 µM. Q13285. CHO-K1 Gal4-SF-1 LBD luciferase reporter; % increase over DMSO SF-1-specific signal. actives 1.9% (n = 65,000);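 active = activation above the mean activation of all tested compounds plus 3 SD, cut at about 50% in these data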
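System: CHO-K1 cells with Gal4–hSF-1 LBD chimera plus Gal4-driven luciferase; quantity: 4,000 CHO-K1 cells per well; compound: one dose, 10 µM compound, 1% DMSO; times: 20 h compound treatment, 37 °C; measured by: SteadyLite luciferase luminescence; read-out: percent activation versus DMSO; benchmarks: DMSO and mock-transfected background; replicates: one test per compound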
D1 allo mod – D1 dopamine receptor (human) allosteric modulation. P21728. HEK293 D1, CRE-luciferase, dopamine EC30 potentiation; actives deviate in either direction. B-score at 10 µM. actives 5.9% (n = 58,000);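 active = luminescence count or its row- and column-corrected plate score outside the 99.7% band of the plate's sample wells, on either side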
RORA act – activates the human nuclear receptor RORA; activation, % at 10 µM; actives 1.5% (n = 65,000); AID 560; P35398; CHO-K1 Gal4-RORA LBD luciferase reporter, luminescence; percent increase over mock-subtracted basal signal;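 active = activation above the mean of all tested compounds plus 3 SD, cut at about 49% in these data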
HePTP inh – inhibitors of human HePTP phosphatase. actives 0.64% (n = 110,000). recombinant HePTP phosphatase activity, OD absorbance. AID 521. inhibition, % at 20 µM. P35236; in the data active = inhibition above about 50%; inconclusive = no clear call, values can overlap the other calls
Target sequence (P35236 whole entry, looked up): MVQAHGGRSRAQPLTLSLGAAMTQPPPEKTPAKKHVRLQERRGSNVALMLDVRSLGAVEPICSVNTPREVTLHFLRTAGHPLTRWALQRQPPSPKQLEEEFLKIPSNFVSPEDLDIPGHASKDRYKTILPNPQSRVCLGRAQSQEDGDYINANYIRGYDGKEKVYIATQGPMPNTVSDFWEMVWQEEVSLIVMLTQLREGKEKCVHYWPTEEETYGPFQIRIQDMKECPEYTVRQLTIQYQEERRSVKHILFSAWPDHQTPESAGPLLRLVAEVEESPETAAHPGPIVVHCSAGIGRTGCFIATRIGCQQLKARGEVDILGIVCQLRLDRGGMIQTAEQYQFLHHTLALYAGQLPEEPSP
M1 antagonist – antagonists of rat M1 muscarinic receptor; P08482; AID 628; actives 3.4% (n = 64,000); B-score at 10 µM; CHO-M1 cells, Fluo-4 calcium, ACh EC80 antagonist mode; hits give low values;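 active = calcium fluorescence response, raw or row-and-column corrected B-score, differing from the plate sample mean either way at a set confidence level, mostly lower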
M1 agonist conf – confirmation of rat M1 muscarinic receptor agonists. CHO-M1 cells, Fluo-4 calcium fluorescence, agonist mode; actives lie on both sides. actives 19% (n = 1,700). fluorescence change (max-min) at 10 µM. shares compounds with M1 ag;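 active = fluorescence change differs from the solvent-only DMSO control mean at a set confidence level in both duplicate runs; inconclusive = differs from solvent-only control mean in just one of two runs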;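 also: an EC20 dose of acetylcholine follows compound addition during the same imaging run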
M4 agonist ctr – activates rat M4 receptor in counter-screen for M1 agonists. AID 1741. actives 9% (n = 1,700). CHO M4/Gqi5 cells, Fluo-4 calcium fluorescence, agonist mode; actives lie on both sides. fluorescence change (max-min) at 10 µM. shares compounds with M1 ag;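 active = fluorescence change differing from the plate's solvent-only control wells at 99.7% confidence in both duplicates, whether higher or lower; inconclusive = differs from solvent controls in only one of two duplicates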
Numbers stand for hits; 0 = inactive; ? = inconclusive; - = no result given.

SMILES	M1 ag	SF-1 act	D1 allo mod	RORA act	HePTP inh	M1 antagonist	M1 agonist conf	M4 agonist ctr
Cc1nc2cc(NC(=O)NCc3ccco3)ccc2n1C	0	0	0	0	0	0	-	-
COc1cc(-c2nc(S(=O)(=O)c3ccc(Cl)cc3)c(N3CCOCC3)o2)cc(OC)c1OC	0	0	0	0	0	0	-	-
COc1cccc2cc(-c3nnc(SCC(=O)Nc4nc(C)cs4)n3C)oc12	3.94	0	0	0	0	0	?	0
COc1ccc(-c2cn3c(C)c(C(=O)N4CCCc5ccccc54)sc3n2)cc1	0	0	0	0	0	0	-	-
CCc1ccc(CNCc2cccnc2)cc1	17.7	0	0	0	0	0	0	?
COc1ccc(N2C(=O)/C(=C\c3cccc(OC(=O)c4ccco4)c3)SC2=S)cc1	-	-	-	-	0	-	-	-
CCCCOC(C)n1cc(C)c(=O)[nH]c1=O (stereo not given)	-	-	-	-	0	-	-	-
CCN(CC)S(=O)(=O)c1ccc2oc(SCC3CN=C(c4ccc(OC)cc4)S3)nc2c1 (stereo not given)	8.05	0	0	0	0	0	-31.9	?
Cc1cccn2c(=O)c3cc(C(=O)NCCN4CCOCC4)c(=N)n(CCc4ccccc4)c3nc12	0	0	0	0	0	0	-	-
O=C(NCc1ccco1)c1cc(-c2ccccc2)on1	0	0	0	0	0	0	-	-
O=C(O)/C=C/c1ccc(-c2ccc(Cl)c(Cl)c2)o1	-	-	-	-	0	-	-	-
CCOC(=O)N1CCN(C2=Nc3cccc4cccc2c34)CC1	8.5	0	0	0	0	-11	107	?
c1ccc2c(c1)oc1c(NCCN3CCOCC3)ncnc12	0	0	0	0	0	0	-	-
Cc1ccc2c(C)nc(Nc3nc(CSc4nnnn4-c4ccccc4)cc(=O)[nH]3)nc2c1	8.63	0	0	0	0	0	0	0
COCC(=O)Nc1ccc(N(C)C)cc1	-2.91	0	0	0	0	0	-33.4	0
O=c1c(O)c(-c2cccs2)oc2ccccc12	140	0	0	0	0	-1.6	696	622
CCn1c(SCC(=O)c2cc(C)n(CC3CCCO3)c2C)nc2ccccc21 (stereo not given)	5.35	0	0	0	0	0	?	0
CCOc1ccc(C2=CS/C(=C(\C#N)c3nnc4n3CCCCC4)N2CC)cc1	3.83	0	0	0	0	0	0	0
N/C(=N\OC(=O)c1ccc(Br)cc1)c1ccncc1	-	-	-	-	0	-	-	-
Cc1c(NC(=O)c2cc3nc(-c4ccccc4)cc(C)n3n2)c(=O)n(-c2ccccc2)n1C	0	0	0	0	0	0	-	-
CS(=O)(=O)N(CC(=O)NCc1ccncc1)Cc1ccc(Cl)cc1	2.2	0	0	0	0	0	0	0
CCOc1cc(S(=O)(=O)NC2CCCC2)ccc1Cl	8.9	0	0	0	0	0	0	0
Cc1cccc(C)c1OCC(=O)Nc1cccc(-c2nnc(-c3ccccc3)o2)c1	0	0	-	0	0	0	-	-
CCN1C(=O)/C(=C/N2CCc3ccccc32)SC1=S	86.6	0	0	0	0	0	528	491
CCCCCc1c(C)nc(SCC(=O)O)[nH]c1=O	0	0	0	0	0	0	-	-
CCc1ccccc1NS(=O)(=O)c1ccc(SC)cc1	3.26	0	0	0	0	0	0	0
COc1ccc(NCc2cc3cc(OC)ccc3[nH]c2=O)cc1	3.84	0	-	0	0	0	0	0
CCn1cc(C(=O)Nc2ccccc2C(=O)OC)c(=O)c2ccc(C)nc21	0	0	0	0	0	0	-	-
c1ccc(Cn2c(SCc3cn4cccnc4n3)nnc2-c2ccco2)cc1	0	0	0	0	0	0	-	-
N#Cc1cn(CC(=O)NCC2CCCO2)c2ccccc12 (stereo not given)	0	0	0	0	0	0	-	-
